Laboratory results published in ChEMBL document CHEMBL5705888, “Substrate specificity and inhibitors of LRRK2, a protein kinase mutated in Parkinson's disease” (Biochem J, 2009).
Active and inactive are the calls of the source. The rule behind the calls is not given here.

Tests used:
[1] = biological target: Leucine-rich repeat serine/threonine-protein kinase 2 (Mus musculus) (UniProt Q5S006); experiment: Inhibition of LRRK2 in mouse Swiss-3T3 cells at 10 uM using Nictide as substrate by immunoblot analysis; format: cell-based
[2] = biological target: 3-phosphoinositide-dependent protein kinase 1 (Homo sapiens) (UniProt O15530); experiment: Inhibition of PDK1 (unknown origin) at 1 uM incubated for 30 mins in presence of [gamma-33P]ATP by multidrop micro reagent based assay relative to control; values are per cent of control
[3] = biological target: Leucine-rich repeat serine/threonine-protein kinase 2 (Homo sapiens, UniProt Q5S007, G2019S); experiment: Inhibition of GST-tagged LRRK2 G2019S mutant (1326 to 2527 residues) (unknown origin) in presence of ATP
[4] = biological target: T1, Mitogen-activated protein kinase kinase kinase kinase 2 (Homo sapiens) (UniProt Q12851); experiment: Inhibition of GCK (unknown origin) at 0.1 uM incubated for 30 mins in presence of [gamma-33P]ATP by multidrop micro reagent based assay relative to control
T1 sequence (whole entry): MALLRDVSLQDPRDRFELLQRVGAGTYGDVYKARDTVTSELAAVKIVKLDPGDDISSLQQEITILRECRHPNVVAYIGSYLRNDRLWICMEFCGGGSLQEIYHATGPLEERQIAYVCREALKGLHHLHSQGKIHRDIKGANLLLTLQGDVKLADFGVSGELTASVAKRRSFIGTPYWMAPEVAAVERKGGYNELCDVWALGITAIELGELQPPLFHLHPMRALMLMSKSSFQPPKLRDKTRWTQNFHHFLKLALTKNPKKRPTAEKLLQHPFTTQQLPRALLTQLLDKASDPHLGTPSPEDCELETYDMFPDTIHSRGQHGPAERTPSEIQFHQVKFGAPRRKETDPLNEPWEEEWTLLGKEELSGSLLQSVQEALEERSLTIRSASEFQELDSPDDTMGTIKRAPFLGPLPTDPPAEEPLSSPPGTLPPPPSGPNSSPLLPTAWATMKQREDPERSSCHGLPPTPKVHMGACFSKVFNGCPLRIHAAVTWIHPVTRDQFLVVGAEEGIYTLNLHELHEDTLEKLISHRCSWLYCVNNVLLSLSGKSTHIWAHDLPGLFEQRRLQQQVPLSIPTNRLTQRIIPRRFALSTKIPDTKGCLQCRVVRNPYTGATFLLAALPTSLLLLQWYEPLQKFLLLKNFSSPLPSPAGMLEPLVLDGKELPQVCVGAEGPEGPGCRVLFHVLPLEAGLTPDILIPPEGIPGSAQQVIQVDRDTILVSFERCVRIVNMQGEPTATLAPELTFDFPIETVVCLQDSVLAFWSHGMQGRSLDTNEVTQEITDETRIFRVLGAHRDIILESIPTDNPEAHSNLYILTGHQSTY

[5] = biological target: Ribosomal protein S6 kinase alpha-1 (Homo sapiens) (UniProt Q15418); experiment: Inhibition of RSK1 (unknown origin) at 10 uM incubated for 30 mins in presence of [gamma-33P]ATP by multidrop micro reagent based assay relative to control
Procedure, shortened: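 Single-concentration screen across a panel of 85 protein kinases. Activity is expressed as a percentage of control incubations run without inhibitor.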

[6] = biological target: Ribosomal protein S6 kinase beta-1 (Homo sapiens) (UniProt P23443); experiment: Residual activity of S6K1 (unknown origin) at 10 uM incubated for 30 mins in presence of [gamma-33P]ATP by multidrop micro reagent based assay relative to control
[7] = biological target: Mitogen-activated protein kinase 9 (Homo sapiens) (UniProt P45984); experiment: Inhibition of JNK2 (unknown origin) at 10 uM incubated for 30 mins in presence of [gamma-33P]ATP by multidrop micro reagent based assay relative to control; values are per cent of control
[8] = biological target: T2, MAP kinase-activated protein kinase 5 (Homo sapiens) (UniProt Q8IW41); experiment: Inhibition of PRAK (unknown origin) at 10 uM incubated for 30 mins in presence of [gamma-33P]ATP by multidrop micro reagent based assay relative to control; values are per cent of control
T2 sequence (whole entry): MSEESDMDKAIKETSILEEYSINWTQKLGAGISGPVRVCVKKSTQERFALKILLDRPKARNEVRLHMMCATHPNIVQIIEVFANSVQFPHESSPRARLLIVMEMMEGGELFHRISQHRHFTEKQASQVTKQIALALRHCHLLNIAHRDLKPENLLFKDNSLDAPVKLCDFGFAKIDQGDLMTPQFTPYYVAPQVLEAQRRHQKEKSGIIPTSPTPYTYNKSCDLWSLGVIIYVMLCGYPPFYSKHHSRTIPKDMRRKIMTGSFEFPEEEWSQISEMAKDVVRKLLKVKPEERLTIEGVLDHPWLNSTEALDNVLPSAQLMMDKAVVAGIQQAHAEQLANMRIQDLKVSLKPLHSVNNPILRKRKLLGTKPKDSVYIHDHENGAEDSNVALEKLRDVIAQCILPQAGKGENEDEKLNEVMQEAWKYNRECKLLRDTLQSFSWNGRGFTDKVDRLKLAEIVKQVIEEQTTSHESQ

[9] = biological target: MAP/microtubule affinity-regulating kinase 3 (Homo sapiens) (UniProt P27448); experiment: Inhibition of MARK3 (unknown origin) at 10 uM incubated for 30 mins in presence of [gamma-33P]ATP by multidrop micro reagent based assay relative to control; values are per cent of control
[10] = biological target: T3, Serine/threonine-protein kinase Nek2 (Homo sapiens) (UniProt P51955); experiment: Inhibition of NEK2a (unknown origin) at 10 uM incubated for 30 mins in presence of [gamma-33P]ATP by multidrop micro reagent based assay relative to control; values are per cent of control
T3 sequence (whole entry): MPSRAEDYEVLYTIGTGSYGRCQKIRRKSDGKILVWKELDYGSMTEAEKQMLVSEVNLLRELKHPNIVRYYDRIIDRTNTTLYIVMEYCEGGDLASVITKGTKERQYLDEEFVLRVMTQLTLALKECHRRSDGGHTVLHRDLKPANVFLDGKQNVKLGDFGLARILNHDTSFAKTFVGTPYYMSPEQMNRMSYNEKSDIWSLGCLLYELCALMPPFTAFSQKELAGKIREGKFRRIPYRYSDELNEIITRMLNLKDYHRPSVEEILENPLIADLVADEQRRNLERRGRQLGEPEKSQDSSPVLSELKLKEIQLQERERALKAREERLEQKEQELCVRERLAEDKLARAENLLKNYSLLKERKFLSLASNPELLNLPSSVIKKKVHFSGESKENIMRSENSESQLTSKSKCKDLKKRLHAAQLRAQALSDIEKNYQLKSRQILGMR

[11] = biological target: Tyrosine-protein kinase BTK (Homo sapiens) (UniProt Q06187); experiment: Inhibition of BTK (unknown origin) at 10 uM incubated for 30 mins in presence of [gamma-33P]ATP by multidrop micro reagent based assay relative to control; values are per cent of control
Sequence of Tyrosine-protein kinase BTK (Homo sapiens) (Q06187 whole entry): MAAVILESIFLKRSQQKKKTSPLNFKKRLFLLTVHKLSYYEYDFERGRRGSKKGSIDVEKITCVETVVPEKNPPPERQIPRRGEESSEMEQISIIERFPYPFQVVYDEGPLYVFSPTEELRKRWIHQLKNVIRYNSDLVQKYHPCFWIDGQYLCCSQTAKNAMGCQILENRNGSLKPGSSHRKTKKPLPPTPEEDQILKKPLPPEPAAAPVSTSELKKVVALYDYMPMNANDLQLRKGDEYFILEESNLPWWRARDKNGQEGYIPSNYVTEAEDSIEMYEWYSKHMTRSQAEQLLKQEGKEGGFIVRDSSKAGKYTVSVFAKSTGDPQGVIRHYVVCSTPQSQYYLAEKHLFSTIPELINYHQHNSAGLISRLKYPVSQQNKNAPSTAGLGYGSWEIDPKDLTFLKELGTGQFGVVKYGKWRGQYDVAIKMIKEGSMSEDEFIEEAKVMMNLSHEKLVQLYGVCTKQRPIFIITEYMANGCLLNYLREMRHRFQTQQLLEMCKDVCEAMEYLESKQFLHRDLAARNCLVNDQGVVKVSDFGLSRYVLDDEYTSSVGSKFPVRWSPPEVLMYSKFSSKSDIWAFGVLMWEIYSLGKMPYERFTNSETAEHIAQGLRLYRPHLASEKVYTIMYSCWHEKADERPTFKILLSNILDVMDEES

Sequence of Mitogen-activated protein kinase 9 (Homo sapiens) (P45984 whole entry, looked up): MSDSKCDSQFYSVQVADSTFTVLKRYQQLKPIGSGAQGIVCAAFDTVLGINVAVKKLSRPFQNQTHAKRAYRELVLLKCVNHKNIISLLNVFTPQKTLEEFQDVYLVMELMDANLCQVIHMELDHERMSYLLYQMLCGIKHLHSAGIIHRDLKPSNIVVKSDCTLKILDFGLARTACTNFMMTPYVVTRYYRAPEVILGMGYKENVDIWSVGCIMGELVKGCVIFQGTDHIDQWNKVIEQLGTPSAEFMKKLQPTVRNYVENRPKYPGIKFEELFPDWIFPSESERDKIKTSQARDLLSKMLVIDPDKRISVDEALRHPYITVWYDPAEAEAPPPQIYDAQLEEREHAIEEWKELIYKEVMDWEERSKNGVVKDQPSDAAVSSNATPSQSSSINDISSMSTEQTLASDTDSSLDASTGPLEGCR
Sequence of Ribosomal protein S6 kinase beta-1 (Homo sapiens) (P23443 whole entry, looked up): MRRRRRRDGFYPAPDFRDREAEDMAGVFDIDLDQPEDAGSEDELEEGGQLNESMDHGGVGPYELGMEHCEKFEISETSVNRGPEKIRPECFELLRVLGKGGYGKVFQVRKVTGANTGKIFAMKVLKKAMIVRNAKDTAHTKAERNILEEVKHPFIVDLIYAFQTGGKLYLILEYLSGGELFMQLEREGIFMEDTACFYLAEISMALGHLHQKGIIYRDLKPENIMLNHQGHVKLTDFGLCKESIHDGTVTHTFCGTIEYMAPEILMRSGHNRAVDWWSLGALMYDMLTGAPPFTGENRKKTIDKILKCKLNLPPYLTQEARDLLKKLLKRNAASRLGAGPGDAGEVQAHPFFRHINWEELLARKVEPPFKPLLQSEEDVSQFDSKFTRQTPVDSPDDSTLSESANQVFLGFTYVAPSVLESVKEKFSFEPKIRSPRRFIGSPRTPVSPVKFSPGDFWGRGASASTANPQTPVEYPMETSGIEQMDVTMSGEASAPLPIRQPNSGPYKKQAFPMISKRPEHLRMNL
Sequence of Leucine-rich repeat serine/threonine-protein kinase 2 (Q5S007 whole entry G2019S, the tested form may be a part): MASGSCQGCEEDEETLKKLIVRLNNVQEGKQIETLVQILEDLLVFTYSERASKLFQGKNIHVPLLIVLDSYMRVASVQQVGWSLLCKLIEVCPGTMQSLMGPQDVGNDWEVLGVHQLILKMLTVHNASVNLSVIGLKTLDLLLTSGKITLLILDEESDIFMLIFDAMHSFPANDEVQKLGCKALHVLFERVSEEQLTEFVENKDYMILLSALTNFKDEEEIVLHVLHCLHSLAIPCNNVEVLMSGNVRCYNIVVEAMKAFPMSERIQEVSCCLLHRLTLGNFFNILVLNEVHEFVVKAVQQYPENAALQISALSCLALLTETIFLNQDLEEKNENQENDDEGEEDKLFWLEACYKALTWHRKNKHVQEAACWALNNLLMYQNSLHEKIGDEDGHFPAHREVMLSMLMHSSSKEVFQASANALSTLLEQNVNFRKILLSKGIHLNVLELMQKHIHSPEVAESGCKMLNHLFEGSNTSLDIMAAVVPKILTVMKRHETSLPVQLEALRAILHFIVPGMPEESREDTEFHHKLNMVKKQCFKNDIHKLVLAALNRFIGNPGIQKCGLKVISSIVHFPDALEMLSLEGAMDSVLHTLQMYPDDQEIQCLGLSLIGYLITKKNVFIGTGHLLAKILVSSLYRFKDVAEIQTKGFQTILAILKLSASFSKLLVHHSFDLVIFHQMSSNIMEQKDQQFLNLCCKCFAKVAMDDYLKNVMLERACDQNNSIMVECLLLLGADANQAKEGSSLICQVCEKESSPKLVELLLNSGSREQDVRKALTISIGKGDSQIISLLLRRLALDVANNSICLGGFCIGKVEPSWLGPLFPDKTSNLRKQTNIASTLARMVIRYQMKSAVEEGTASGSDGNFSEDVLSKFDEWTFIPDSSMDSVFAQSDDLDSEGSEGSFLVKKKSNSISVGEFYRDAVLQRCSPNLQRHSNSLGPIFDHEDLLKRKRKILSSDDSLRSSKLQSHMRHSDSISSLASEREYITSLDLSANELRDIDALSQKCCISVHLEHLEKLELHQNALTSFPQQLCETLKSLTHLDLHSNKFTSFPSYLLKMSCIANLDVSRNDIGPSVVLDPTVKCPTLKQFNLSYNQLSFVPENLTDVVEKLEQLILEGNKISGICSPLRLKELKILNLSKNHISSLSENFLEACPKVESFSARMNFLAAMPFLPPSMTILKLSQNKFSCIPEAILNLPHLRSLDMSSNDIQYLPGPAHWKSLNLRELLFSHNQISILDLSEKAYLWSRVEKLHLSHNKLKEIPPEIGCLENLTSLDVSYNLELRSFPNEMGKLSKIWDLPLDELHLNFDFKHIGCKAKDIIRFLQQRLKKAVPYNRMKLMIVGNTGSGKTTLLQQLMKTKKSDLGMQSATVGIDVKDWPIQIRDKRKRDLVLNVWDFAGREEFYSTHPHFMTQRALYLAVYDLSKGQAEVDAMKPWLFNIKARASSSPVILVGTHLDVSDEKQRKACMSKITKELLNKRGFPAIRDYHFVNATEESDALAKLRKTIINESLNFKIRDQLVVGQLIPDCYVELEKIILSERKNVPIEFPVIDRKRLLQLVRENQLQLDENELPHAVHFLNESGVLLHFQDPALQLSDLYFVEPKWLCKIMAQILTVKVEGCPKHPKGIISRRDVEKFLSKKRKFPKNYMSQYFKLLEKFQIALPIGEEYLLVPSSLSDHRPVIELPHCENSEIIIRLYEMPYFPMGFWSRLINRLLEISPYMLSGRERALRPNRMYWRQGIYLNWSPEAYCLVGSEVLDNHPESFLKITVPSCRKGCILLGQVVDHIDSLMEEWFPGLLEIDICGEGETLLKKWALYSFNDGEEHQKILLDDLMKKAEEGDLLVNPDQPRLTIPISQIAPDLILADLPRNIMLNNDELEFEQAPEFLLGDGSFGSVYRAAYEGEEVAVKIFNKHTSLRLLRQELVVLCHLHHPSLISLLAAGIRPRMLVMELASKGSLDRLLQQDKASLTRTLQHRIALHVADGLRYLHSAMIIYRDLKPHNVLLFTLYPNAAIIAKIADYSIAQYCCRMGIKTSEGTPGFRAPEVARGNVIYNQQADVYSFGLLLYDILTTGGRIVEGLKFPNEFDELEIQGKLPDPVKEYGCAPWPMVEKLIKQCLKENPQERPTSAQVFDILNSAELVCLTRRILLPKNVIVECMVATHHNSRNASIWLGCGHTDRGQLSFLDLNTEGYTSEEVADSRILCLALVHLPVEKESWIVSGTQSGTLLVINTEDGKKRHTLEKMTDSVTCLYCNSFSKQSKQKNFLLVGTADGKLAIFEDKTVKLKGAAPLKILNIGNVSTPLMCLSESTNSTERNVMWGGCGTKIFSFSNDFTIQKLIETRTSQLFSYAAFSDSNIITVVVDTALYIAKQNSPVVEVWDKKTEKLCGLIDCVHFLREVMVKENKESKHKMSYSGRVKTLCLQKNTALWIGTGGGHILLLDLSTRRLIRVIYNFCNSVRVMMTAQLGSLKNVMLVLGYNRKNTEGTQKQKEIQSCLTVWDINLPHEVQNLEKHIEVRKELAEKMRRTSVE
Sequence of MAP/microtubule affinity-regulating kinase 3 (Homo sapiens) (P27448 whole entry, looked up): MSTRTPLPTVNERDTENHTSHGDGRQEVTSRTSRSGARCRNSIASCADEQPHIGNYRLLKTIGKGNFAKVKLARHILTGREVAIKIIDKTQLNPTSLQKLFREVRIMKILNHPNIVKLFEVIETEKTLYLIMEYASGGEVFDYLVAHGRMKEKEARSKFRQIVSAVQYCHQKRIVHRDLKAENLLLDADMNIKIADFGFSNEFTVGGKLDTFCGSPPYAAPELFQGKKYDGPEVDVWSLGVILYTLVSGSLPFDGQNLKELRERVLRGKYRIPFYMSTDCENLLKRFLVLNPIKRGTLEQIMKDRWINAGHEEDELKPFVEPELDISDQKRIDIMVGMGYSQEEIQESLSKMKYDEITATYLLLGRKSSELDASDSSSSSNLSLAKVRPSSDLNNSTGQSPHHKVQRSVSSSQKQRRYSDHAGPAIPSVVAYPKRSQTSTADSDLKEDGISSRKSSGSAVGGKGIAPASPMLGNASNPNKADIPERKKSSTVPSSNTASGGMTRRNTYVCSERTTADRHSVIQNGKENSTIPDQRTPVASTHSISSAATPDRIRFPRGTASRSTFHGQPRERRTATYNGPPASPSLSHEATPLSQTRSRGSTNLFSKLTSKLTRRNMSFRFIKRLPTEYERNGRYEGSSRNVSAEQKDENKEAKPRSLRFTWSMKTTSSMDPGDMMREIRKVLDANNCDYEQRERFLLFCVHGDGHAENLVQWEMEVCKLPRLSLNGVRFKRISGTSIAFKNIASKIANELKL

CC1=C(C(=O)Nc2cc3cn[nH]c3cc2F)C(c2ccc(C(F)(F)F)cc2)CC(=O)N1 (stereo unspecified)
inhibition [1]: inactive | residual activity [2]: 120%

Cc1cncc2cccc(S(=O)(=O)N3CCCNC[C@@H]3C)c12
IC50 [3]: 104 nM

CCN(CC)CCNC(=O)c1c(C)[nH]c(/C=C2\C(=O)Nc3ccc(F)cc32)c1C
inhibition [4]: 45%

C[C@@H](N)[C@H]1CC[C@H](C(=O)Nc2ccncc2)CC1
inhibition [5]: 26% | residual activity [6]: 70% | residual activity [7]: 96% | residual activity [8]: 88% | residual activity [9]: 105% | residual activity [10]: 104%

O=S(=O)(c1cccc2cnccc12)N1CCCNCC1 [FASUDIL]
residual activity [11]: 112%
